Reference: ChEMBL document CHEMBL1250465, “A new metabotropic glutamate receptor agonist with in vivo anti-allodynic activity” (Bioorg Med Chem, 2010)
The source made the active and inactive calls.

Legend:
Rattus norvegicus [1] = assay: Antiallodynic activity against von Frey hair mechanically stimulated neuropathic pain in Sprague-Dawley rat assessed as increase of response threshold at 50 nmol dosed intrathecally after 24 hrs relative to control; type: functional; settings: in the assay text read “after 3 hrs” for “after 24 hrs”
Procedure, shortened: (§1)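 Male Sprague-Dawley rats with chronic constriction injury of the left sciatic nerve, dosed 16 days after surgery. Intrathecal dosing under isoflurane, with vehicle as control. Blinded von Frey testing of both hind paws before dosing and at 1, 3 and 24 h. 50% withdrawal threshold in g from a Gaussian integral psychometric fit by maximum likelihood; n = 6.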

[2] = Displacement of [3H]AMPA from AMPA receptor in Sprague-Dawley rat brain synaptic membranes after 30 mins; type: cell membranes, Membrane
Procedure, shortened: (§2)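 Adult male Sprague-Dawley rat cortex synaptic membranes, washed four times in ice-cold pH 7.4 buffer at about 0.4–0.5 mg protein/mL. AMPA: 5 nM [3H]AMPA in 30 mM Tris-HCl/2.5 mM CaCl2 with 100 mM KSCN. Kainate: 5 nM [3H]KAIN in 50 mM Tris-HCl. NMDA: 2 nM [3H]CGP39653 in 50 mM Tris-HCl/2.5 mM CaCl2. Nonspecific binding set with 1 mM (S)-Glu.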

Rattus norvegicus [3] = assay: Antiallodynic activity against von Frey hair mechanically stimulated neuropathic pain in Sprague-Dawley rat assessed as increase of response threshold at 250 nmol dosed intrathecally after 24 hrs relative to control; type: functional; settings: in the assay text read “after 3 hrs” for “after 24 hrs”; procedure, shortened: as §1
Rattus norvegicus [4] = assay: Antiallodynic activity against von Frey hair mechanically stimulated neuropathic pain in Sprague-Dawley rat assessed as increase of response threshold at 500 nmol dosed intrathecally after 24 hrs; type: functional, organism-based; procedure, shortened: as §1
[5] = target: Metabotropic glutamate receptor 1 (Homo sapiens, UniProt Q13255); assay: Agonist activity at mGlu1 receptor expressed in CHO cells assessed as myo-[2-3H]Inositol turnover by scintillation counting; type: functional, cell-based
Metabotropic glutamate receptor 1, sequence (Q13255 whole entry): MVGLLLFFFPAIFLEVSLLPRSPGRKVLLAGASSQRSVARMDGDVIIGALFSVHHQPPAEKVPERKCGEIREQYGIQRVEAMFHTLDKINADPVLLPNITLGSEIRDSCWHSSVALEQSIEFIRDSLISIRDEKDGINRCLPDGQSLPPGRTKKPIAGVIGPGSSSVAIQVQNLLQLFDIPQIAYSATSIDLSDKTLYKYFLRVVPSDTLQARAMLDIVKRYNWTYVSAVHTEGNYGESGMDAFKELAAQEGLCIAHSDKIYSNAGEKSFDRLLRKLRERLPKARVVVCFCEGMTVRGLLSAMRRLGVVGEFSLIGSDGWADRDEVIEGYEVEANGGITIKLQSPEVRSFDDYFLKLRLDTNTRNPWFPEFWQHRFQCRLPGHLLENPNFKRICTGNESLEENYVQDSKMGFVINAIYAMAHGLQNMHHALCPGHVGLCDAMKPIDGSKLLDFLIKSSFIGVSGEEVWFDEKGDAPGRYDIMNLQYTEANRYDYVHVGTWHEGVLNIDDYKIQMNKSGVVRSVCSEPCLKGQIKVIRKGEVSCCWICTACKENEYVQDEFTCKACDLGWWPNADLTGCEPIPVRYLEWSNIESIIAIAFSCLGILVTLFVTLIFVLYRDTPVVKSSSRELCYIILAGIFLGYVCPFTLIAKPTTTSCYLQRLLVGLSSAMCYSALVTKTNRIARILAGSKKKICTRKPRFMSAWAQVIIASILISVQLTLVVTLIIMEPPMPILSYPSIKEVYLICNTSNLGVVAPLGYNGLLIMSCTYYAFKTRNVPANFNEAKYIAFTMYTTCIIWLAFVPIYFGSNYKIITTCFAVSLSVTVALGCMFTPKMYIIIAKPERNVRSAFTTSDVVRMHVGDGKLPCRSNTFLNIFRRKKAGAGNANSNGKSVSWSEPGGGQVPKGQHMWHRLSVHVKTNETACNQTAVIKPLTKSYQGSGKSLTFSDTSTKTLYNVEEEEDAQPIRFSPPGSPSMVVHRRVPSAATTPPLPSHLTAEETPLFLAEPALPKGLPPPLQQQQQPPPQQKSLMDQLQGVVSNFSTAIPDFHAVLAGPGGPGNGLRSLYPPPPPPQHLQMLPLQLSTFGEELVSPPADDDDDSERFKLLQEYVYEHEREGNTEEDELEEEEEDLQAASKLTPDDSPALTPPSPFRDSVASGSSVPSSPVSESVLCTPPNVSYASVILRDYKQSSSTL
Procedure, shortened: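 CHO cells stably expressing receptor, washed with DPBS, preincubated 30 min at 37 °C in HBSS with 20 mM HEPES, 1 mM CaCl2, 1 mM MgCl2, 0.85 mg/mL LiCl, pH 7.4; compound added for 30 min at 37 °C. Stopped with ice-cold 10 mM formic acid, 30 min at 4 °C. [3H]IP measured with yttrium silicate SPA beads; counts per minute read.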

[6] = Displacement of [3H]KAIN from kainate receptor in Sprague-Dawley rat brain synaptic membranes after 60 mins; type: cell membranes, Membrane; procedure, shortened: as §2
Rattus norvegicus [7] = assay: Antiallodynic activity against von Frey hair mechanically stimulated neuropathic pain in intrathecally dosed Sprague-Dawley rat assessed as increase of response threshold after 3 hrs; type: functional, organism-based; procedure, shortened: as §1
[8] = target: Metabotropic glutamate receptor 4 (Homo sapiens, UniProt Q14833); assay: Agonist activity at mGlu4 receptor expressed in CHO cells assessed as inhibition of forskolin-induced increase of cAMP level; type: functional, cell-based
Metabotropic glutamate receptor 4, sequence (Q14833 whole entry): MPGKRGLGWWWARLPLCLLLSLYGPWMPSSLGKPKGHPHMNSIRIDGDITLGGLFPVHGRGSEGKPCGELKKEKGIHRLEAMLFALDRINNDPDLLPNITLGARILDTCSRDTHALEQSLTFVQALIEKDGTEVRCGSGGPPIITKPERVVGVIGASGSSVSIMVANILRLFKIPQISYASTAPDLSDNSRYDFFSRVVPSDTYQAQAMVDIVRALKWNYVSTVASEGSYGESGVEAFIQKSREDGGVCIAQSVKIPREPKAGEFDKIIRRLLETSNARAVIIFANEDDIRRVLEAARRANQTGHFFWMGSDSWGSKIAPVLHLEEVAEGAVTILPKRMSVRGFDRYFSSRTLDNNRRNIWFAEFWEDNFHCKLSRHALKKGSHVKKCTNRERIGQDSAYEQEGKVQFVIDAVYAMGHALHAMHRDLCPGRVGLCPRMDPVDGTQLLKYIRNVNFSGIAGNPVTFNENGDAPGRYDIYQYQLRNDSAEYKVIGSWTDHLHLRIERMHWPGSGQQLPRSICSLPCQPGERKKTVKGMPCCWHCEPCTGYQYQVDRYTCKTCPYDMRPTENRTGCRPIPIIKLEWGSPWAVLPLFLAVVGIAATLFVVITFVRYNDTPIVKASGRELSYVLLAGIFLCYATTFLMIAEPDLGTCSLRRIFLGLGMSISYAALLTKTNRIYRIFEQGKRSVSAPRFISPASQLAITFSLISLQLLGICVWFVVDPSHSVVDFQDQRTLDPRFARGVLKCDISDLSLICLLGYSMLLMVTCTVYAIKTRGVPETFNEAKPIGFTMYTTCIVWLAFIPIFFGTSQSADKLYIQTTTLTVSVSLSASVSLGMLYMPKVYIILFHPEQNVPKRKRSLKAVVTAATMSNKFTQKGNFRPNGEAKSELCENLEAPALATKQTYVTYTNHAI
Procedure, shortened: (§3)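 CHO cells grown in DMEM GlutaMAX-I, 10% dialyzed FBS, 2.5 g/L L-proline, seeded 26,000/well 24 h before. After a 20 min, 37 °C preincubation in DPBS with 1 mM CaCl2, 1 mM MgCl2, 1 mM IBMX, compound plus 25 µM forskolin was given for 10 min at 37 °C. Stopped with ice-cold sodium acetate pH 6.2, 0.1% Triton X-100, 0.1 mM IBMX; cAMP by radioimmunoassay.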

Glutamate NMDA receptor = assay: Displacement of [3H]CGP39653 from NMDA receptor in Sprague-Dawley rat brain synaptic membranes after 60 mins; type: cell membranes, Membrane; procedure, shortened: as §2
[9] = target: T1, Metabotropic glutamate receptor 2 (Homo sapiens, UniProt Q14416); assay: Agonist activity at mGlu2 receptor expressed in CHO cells assessed as inhibition of forskolin-induced increase of cAMP level; type: functional, cell-based; procedure, shortened: as §3
T1 sequence (Q14416 whole entry): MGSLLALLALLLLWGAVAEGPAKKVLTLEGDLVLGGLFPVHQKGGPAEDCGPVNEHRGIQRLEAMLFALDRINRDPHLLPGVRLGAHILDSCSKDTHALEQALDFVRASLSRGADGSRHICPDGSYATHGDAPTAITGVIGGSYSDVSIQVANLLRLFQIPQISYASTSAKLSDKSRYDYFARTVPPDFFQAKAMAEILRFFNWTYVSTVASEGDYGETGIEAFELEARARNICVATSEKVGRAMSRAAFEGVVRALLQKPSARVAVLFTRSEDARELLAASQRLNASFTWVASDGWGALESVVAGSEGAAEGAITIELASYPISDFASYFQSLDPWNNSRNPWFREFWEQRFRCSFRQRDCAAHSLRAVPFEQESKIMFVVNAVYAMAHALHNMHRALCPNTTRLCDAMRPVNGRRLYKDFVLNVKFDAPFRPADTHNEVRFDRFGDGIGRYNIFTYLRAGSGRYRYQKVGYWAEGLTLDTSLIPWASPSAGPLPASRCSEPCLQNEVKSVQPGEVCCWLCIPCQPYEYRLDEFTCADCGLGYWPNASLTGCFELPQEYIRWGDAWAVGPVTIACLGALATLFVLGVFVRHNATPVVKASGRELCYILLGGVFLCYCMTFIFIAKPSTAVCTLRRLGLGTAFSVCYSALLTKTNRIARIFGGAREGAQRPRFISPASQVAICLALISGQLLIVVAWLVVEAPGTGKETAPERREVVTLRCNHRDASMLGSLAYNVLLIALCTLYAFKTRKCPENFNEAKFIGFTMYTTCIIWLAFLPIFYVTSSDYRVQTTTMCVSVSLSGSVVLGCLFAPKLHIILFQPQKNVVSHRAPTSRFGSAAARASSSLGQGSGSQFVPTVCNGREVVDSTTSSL

Rattus norvegicus [10] = assay: Antiallodynic activity against von Frey hair mechanically stimulated neuropathic pain in Sprague-Dawley rat assessed as increase of response threshold at 500 nmol dosed intrathecally after 1 hr; type: functional, organism-based; procedure, shortened: as §1
Rattus norvegicus [11] = assay: Antiallodynic activity against von Frey hair mechanically stimulated neuropathic pain in Sprague-Dawley rat assessed as increase of response threshold at 500 nmol dosed intrathecally after 3 hrs relative to control; type: functional; procedure, shortened: as §1
[12] = target: T1, Metabotropic glutamate receptor 2; assay: Antagonist activity at mGlu2 receptor expressed in CHO cells assessed as increase of cAMP level; type: functional, cell-based

Row | IC50 [2] | EC50 [5] | IC50 [6] | EC50 [8] | IC50 (Glutamate NMDA receptor) | EC50 [9] | IC50 [12] | SMILES | Activity (Rattus norvegicus [1]) | Activity (Rattus norvegicus [3]) | Activity (Rattus norvegicus [4]) | Activity (Rattus norvegicus [7]) | Activity (Rattus norvegicus [10]) | Activity (Rattus norvegicus [11])
1 | > 100 µM | > 100 µM | > 100 µM | > 100 µM | > 100 µM | 0.05 µM | – | N[C@H](C(=O)O)[C@@H]1[C@@H](C(=O)O)[C@@H]1C1CC1 (racemic) | 5 g | 7.5 g | inactive | Dose-dependent effect | Active | 10 g
2 | > 100 µM | > 100 µM | > 100 µM | > 100 µM | > 100 µM | – | 62 µM | N[C@H](C(=O)O)[C@@H]1[C@@H](C(=O)O)[C@@H]1C1CCCCC1 (racemic) | – | – | – | – | – | –
3 | – | > 100 µM | – | > 100 µM | – | 0.01 µM | – | C[C@H]1[C@H](C(=O)O)[C@H]1[C@H](N)C(=O)O (racemic) | – | – | – | – | – | –
